ChEMBL document CHEMBL1136994, “Substitution of arginine with proline and proline derivatives in melanocyte-stimulating hormones leads to selectivity for human melanocortin 4 receptor” (J Med Chem, 2009)

Tests used:
[1] = molecular target: T1, Melanocyte-stimulating hormone receptor (Homo sapiens, UniProt Q01726); test: biochemical; format: cell-based, HEK293
[2] = molecular target: T1, Melanocyte-stimulating hormone receptor; format: functional, cell-based, HEK293
[3] = molecular target: T1, Melanocyte-stimulating hormone receptor; test: Displacement of [125I][Nle4,Dphe7]-alpha-MSH from human MC1R expressed in HEK293 cells at 10 uM; format: cell-based
How it was run: (§1)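 Stably transfected HEK293 cells for each hMCR were seeded 48 h ahead at 100 000 cells/well. Buffer was MEM with 25 mM HEPES pH 7.4, 0.2% BSA, 1 mM 1,10-phenanthroline, leupeptin and bacitracin. […] After washing, cells were lysed in NaOH/Triton and counted by γ counter. Binding was scored at 10^-5 M.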

Melanocortin receptor 5 [4] = molecular target: T2, Melanocortin receptor 5 (Homo sapiens, UniProt P33032); test: biochemical; format: cell-based, HEK293
Melanocortin receptor 3 [5] = molecular target: T3, Melanocortin receptor 3 (Homo sapiens, UniProt P41968); format: functional, cell-based, HEK293
Melanocortin receptor 5 [6] = molecular target: T2, Melanocortin receptor 5; format: functional, cell-based, HEK293
Melanocortin receptor 4 [7] = molecular target: T4, Melanocortin receptor 4 (Homo sapiens, UniProt P32245); format: functional, cell-based, HEK293
Melanocortin receptor 4 [8] = molecular target: T4, Melanocortin receptor 4; test: biochemical; format: cell-based, HEK293
Melanocortin receptor 3 [9] = molecular target: T3, Melanocortin receptor 3; test: biochemical; format: cell-based, HEK293
Melanocortin receptor 5 [10] = molecular target: T2, Melanocortin receptor 5; test: Displacement of [125I][Nle4,Dphe7]-alpha-MSH from human MC5R expressed in HEK293 cells at 10 uM; format: cell-based
Melanocortin receptor 3 [11] = molecular target: T3, Melanocortin receptor 3; test: Displacement of [125I][Nle4,Dphe7]-alpha-MSH from human MC3R expressed in HEK293 cells at 10 uM; format: cell-based
Melanocortin receptor 4 [12] = molecular target: T4, Melanocortin receptor 4; test: Displacement of [125I][Nle4,Dphe7]-alpha-MSH from human MC4R expressed in HEK293 cells at 10 uM; format: cell-based
How it was run: as §1

T3 sequence (P41968 whole entry): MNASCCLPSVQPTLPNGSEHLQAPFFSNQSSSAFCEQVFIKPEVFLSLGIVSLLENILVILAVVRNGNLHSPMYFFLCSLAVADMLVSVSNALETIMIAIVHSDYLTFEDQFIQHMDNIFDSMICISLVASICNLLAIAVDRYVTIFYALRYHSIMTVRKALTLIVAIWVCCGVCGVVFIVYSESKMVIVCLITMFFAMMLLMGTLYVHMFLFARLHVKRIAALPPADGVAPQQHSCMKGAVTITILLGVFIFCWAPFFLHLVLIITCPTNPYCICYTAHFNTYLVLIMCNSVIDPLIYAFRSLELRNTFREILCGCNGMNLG
T1 sequence (Q01726 whole entry): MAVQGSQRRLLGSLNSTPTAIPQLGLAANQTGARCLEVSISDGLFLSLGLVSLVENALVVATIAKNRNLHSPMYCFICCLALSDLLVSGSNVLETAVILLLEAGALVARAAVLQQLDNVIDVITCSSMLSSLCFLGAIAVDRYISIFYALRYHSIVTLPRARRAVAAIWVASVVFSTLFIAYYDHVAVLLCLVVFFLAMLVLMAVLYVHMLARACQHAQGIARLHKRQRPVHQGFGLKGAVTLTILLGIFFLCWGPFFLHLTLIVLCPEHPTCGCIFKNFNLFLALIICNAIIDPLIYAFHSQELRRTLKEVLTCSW
T4 sequence (P32245 whole entry): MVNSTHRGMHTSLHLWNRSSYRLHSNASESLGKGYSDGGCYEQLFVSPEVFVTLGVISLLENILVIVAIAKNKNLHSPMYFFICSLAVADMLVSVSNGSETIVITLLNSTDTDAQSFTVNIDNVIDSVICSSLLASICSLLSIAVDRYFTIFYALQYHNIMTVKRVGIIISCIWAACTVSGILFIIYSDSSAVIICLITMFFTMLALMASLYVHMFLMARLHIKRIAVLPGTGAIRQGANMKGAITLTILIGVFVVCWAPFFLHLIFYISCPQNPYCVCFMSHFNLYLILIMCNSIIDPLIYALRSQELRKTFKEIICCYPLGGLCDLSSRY
T2 sequence (P33032 whole entry): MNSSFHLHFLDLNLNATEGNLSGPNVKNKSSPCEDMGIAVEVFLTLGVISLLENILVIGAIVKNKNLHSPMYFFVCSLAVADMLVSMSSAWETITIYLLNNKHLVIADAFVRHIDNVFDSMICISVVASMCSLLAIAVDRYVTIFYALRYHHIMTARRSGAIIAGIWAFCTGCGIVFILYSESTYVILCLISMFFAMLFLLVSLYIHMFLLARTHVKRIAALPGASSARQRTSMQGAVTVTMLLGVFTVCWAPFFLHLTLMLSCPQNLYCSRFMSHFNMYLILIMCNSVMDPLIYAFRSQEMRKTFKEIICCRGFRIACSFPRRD

SMILES | IC50 [1] | EC50 [2] | EC50 (Melanocortin receptor 4 [7]) | IC50 (Melanocortin receptor 4 [8]) | IC50 (Melanocortin receptor 5 [10]) | IC50 (Melanocortin receptor 3 [11]) | other results
CCCC[C@H](NC(C)=O)C(=O)N[C@H]1CC(=O)NCCCC[C@@H](C(N)=O)NC(=O)[C@H](Cc2c[nH]c3ccccc23)NC(=O)[C@@H]2CCCN2C(=O)[C@@H](Cc2ccc3ccccc3c2)NC(=O)[C@H](Cc2cnc[nH]2)NC1=O | 600 nM | 160 nM |  |  |  |  | 
CCCC[C@H](NC(C)=O)C(=O)N[C@H]1CC(=O)NCCCC[C@@H](C(N)=O)NC(=O)[C@H](Cc2c[nH]c3ccccc23)NC(=O)[C@@H]2C[C@H](NC(=N)N)CN2C(=O)[C@@H](Cc2ccccc2)NC(=O)[C@H](Cc2cnc[nH]2)NC1=O |  |  |  |  |  |  | IC50 [3]: Not Active
CCCC[C@H](NC(C)=O)C(=O)N[C@H]1CC(=O)NCCCC[C@@H](C(N)=O)NC(=O)[C@H](Cc2c[nH]c3ccccc23)NC(=O)[C@H](CCCN=C(N)N)NC(=O)[C@@H](Cc2ccccc2)NC(=O)[C@@H]2C[C@@H](N=C(N)N)CN2C1=O | 2.7 nM | 820 nM | 3500 nM | 0.6 nM |  |  | IC50 (Melanocortin receptor 5 [4]): 2.5 nM; EC50 (Melanocortin receptor 3 [5]): 14 nM; EC50 (Melanocortin receptor 5 [6]): 1.6 nM; IC50 (Melanocortin receptor 3 [9]): 1 nM
CCCC[C@H](NC(C)=O)C(=O)N[C@H]1CC(=O)NCCCC[C@@H](C(N)=O)NC(=O)[C@H](Cc2c[nH]c3ccccc23)NC(=O)[C@@H]2CCCN2C(=O)[C@@H](Cc2ccccc2)NC(=O)[C@H](Cc2cnc[nH]2)NC1=O | > 4800 nM | > 1000 nM |  |  |  |  | 
CCCC[C@H](NC(C)=O)C(=O)N[C@H]1CC(=O)NCCCC[C@@H](C(N)=O)NC(=O)[C@H](Cc2c[nH]c3ccccc23)NC(=O)[C@@H]2C[C@@H](NC(=N)N)CN2C(=O)[C@@H](Cc2ccc3ccccc3c2)NC(=O)[C@H](Cc2cnc[nH]2)NC1=O | 400 nM | 19000 nM |  |  |  |  | 
CCCC[C@H](NC(C)=O)C(=O)N[C@H]1CC(=O)NCCCC[C@@H](C(N)=O)NC(=O)[C@H](Cc2c[nH]c3ccccc23)NC(=O)[C@@H]2C[C@H](N=C(N)N)CN2C(=O)[C@@H](Cc2ccc3ccccc3c2)NC(=O)[C@H](Cc2cnc[nH]2)NC1=O | > 3000 nM |  |  |  |  |  | 
CCCC[C@H](NC(=O)[C@@H](NC(=O)[C@H](Cc1ccc(O)cc1)NC(C)=O)C(C)C)C(=O)NCC(=O)N[C@@H](Cc1cnc[nH]1)C(=O)N[C@H](Cc1ccccc1)C(=O)N1C[C@H](NC(=N)N)C[C@H]1C(=O)N[C@@H](Cc1c[nH]c2ccccc12)C(=O)N[C@@H](CC(=O)O)C(=O)N[C@@H](CCCNC(=N)N)C(=O)N[C@@H](Cc1ccccc1)C(=O)NCC(N)=O | 830 nM | 1400 nM |  |  | Not Active | Not Active | IC50 (Melanocortin receptor 4 [12]): Not Active
CCCC[C@H](NC(C)=O)C(=O)N[C@H]1CC(=O)NCCCC[C@@H](C(N)=O)NC(=O)[C@H](Cc2c[nH]c3ccccc23)NC(=O)[C@H](CCCN=C(N)N)NC(=O)[C@@H](Cc2ccccc2)NC(=O)[C@@H]2C[C@H](N=C(N)N)CN2C1=O |  | 2700 nM | 41 nM | 5.7 nM |  |  | EC50 (Melanocortin receptor 3 [5]): 2500 nM; EC50 (Melanocortin receptor 5 [6]): 21 nM; IC50 (Melanocortin receptor 3 [9]): 2.8 nM
CCCC[C@H](NC(=O)[C@@H](NC(=O)[C@H](Cc1ccc(O)cc1)NC(C)=O)C(C)C)C(=O)NCC(=O)N[C@@H](Cc1cnc[nH]1)C(=O)N[C@H](Cc1ccccc1)C(=O)N1C[C@@H](NC(=N)N)C[C@H]1C(=O)N[C@@H](Cc1c[nH]c2ccccc12)C(=O)N[C@@H](CC(=O)O)C(=O)N[C@@H](CCCNC(=N)N)C(=O)N[C@@H](Cc1ccccc1)C(=O)NCC(N)=O | 1000 nM | > 5000 nM |  |  | Not Active | Not Active | IC50 (Melanocortin receptor 4 [12]): Not Active
CCCC[C@H](NC(=O)[C@@H](NC(=O)[C@H](Cc1ccc(O)cc1)NC(C)=O)C(C)C)C(=O)NCC(=O)N[C@@H](Cc1cnc[nH]1)C(=O)N[C@H](Cc1ccccc1)C(=O)N1CCC[C@H]1C(=O)N[C@@H](Cc1c[nH]c2ccccc12)C(=O)N[C@@H](CC(=O)O)C(=O)N[C@@H](CCCNC(=N)N)C(=O)N[C@@H](Cc1ccccc1)C(=O)NCC(N)=O | 190 nM | 120 nM | 210 nM | 270 nM | Not Active | Not Active | 
